# Screens from PubChem.
# Beta cell apopt: beta cell apoptosis inhibition; 300,000 compounds, 0.8% hits; AID 435005; protection from apoptosis, % (test concentration not listed); INS-1E cytokine-induced death, ATP luminescence, 48 h; percent of positive-control rescue, neutral wells zero;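 active = Every replicate reaches about 75%, or at least half do and their mean reaches it too, limit read from the data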;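 also: 0% = cytokine-treated negative control wells and 100% = positive control rescue; higher means more ATP so stronger rescue from cytokine killing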
# T cruzi inh: blocks replication of Trypanosoma cruzi | T. cruzi beta-gal in NIH3T3, luminescence, 90 h | inhibition, % (concentration not given with the values) | 300,000 compounds, 1.4% hits | AID 1885;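 active = mean inhibition across valid replicates above about 55%, limit read from the data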;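 also: signal also drops with host cell toxicity which is not excluded here; 0% = plate median of DMSO wells and 100% = zero luminescence signal; higher percent means less beta-gal luminescence so fewer parasites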
#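 Assay system: NIH/3T3 host cells with β-galactosidase reporter T. cruzi; input: 5,000 host fibroblasts per well; compound: single 50 nL compound addition per well in DMSO; timing: ≥90 h infection period, 3 h prior cell attachment; measured by: GalScreen β-gal luminescence, detergent lysis, 60 min; evaluation: percent inhibition of parasite-derived β-gal signal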
# PfHsp90 yeast 2: inhibits growth of yeast expressing Plasmodium falciparum Hsp90; 310,000 compounds, 0.32% hits; inhibition, % at 9.4 µM; AID 504621; S. cerevisiae expressing PfHsp90, BacTiter-Glo ATP, 48 h; yeast lacking PDR1 and PDR3 efflux regulators;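 active = every replicate shows inhibition above about 80%, whatever the replicate mean, limit read from the data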;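 also: 0% = DMSO neutral controls and 100% = 20 µM radicicol positive controls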
# CSC inhib: cancer stem cell inhibition; cancer stem cell-like cells viability, luminescence; inhibition, % at 7.5 µM; 300,000 compounds, 1.1% hits; AID 2717; in the data active = inhibition above about 75%; tested in HMLE shEcad cells
# HIF activator: HIF pathway transcriptional activation | U2OS HRE-luciferase reporter, luminescence; normalized: DMSO 0%, desferrioxamine 100% | activation, % at 7.5 µM (by protocol) | 300,000 compounds, 0.32% hits | AID 1910;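 active = mean activation of at least 10% of the iron chelator positive control signal, with at least half of replicates also reaching 10%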
# SKKanGAS inh: SKKanGAS growth inhibition; 300,000 compounds, 1.3% hits; inhibition, % at 7.5 µM; S. pyogenes SKKanGAS, kanamycin growth, BacTiter-Glo, 6 h;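 active = mean replicate score, as percent of positive control median, at least 50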;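 also: strain carries kanamycin resistance gene driven by streptokinase promoter and grows in 40 µg/ml kanamycin; loss of luminescence reflects streptokinase promoter inhibition or plain growth inhibition; 0% = median of DMSO wells and 100% = positive control at its reference dose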
# The depositor's hits bear a star; ? = inconclusive; . = not tested or not shown. Sampled rows, rich in hits. Any-hit rate of the full collection: about 3.6%.
SMILES,Beta cell apopt,T cruzi inh,PfHsp90 yeast 2,CSC inhib,HIF activator,SKKanGAS inh
CN(C)CCCN(C(=O)COc1ccccc1)c1nc2cc3c(cc2s1)OCO3,-7,39,3,-4,-1,2
CCOC(=O)c1c(C)[nH]c(C(=O)COC(=O)CCNS(=O)(=O)c2ccc(NC(C)=O)cc2)c1C,-3,.,-14,-9,.,.
Cc1ccc(S(=O)(=O)NCC(=O)OCC(=O)NCc2cccs2)cc1,-3,-12,.,-7,0,-1
COc1ccc2nc(-c3cccc(N)c3)[nH]c2c1,8,-3,12,3,13*,2
O=C(NCC1CCCO1)C(=O)N/N=C/c1cccc(Cl)c1 (stereo not drawn),.,-8,.,1,0,3
CCc1ccc2[nH]c(=O)c(CN(Cc3ccccc3)C(=O)Nc3ccccc3OC)cc2c1,11,66*,.,18,0,36
COc1ccc(NC(=S)NCc2cccnc2)cc1,.,-11,20,-8,585*,-2
CN(C)C(=O)CCC(=O)N(C)CC1CCCN(CCc2ccc(F)cc2)C1 (stereo not drawn),.,-8,0,1,-44,-2
COc1cc(C2C=C(C34CC5CC(CC(C5)C3)C4)NC(=S)N2)cc(OC)c1OC (stereo not drawn),1,24,-17,-1,0,14
CC(C)Oc1ccc(S(=O)(=O)N2CCOCC2)cc1NC(=O)c1cccc(S(=O)(=O)N2CCCC2)c1,.,.,-10,.,.,.
c1ccc(NNC2=NCCCCC2)cc1,2,13,-20,84*,-1,-1
CCOc1cnn(-c2cc(Oc3ccc(C)cc3)ncn2)c(=O)c1Cl,-5,9,26,-6,0,-1
CCOC(=O)C(=Cc1ccc(OCc2ccc([N+](=O)[O-])cc2)c(OC)c1)C(=O)OCC,6,-23,22,116*,11*,-1
Cc1cccc(-n2cc(CN(C)Cc3nccn3C)c(-c3cccc(F)c3)n2)c1,-3,65*,11,103*,0,40
COc1cc(/C=C/c2cc[n+](C)cc2)ccc1OCC(=O)Nc1ccc(Cl)c(Cl)c1,31,12,-2,.,1,60*
CCn1c(N2CCN(S(=O)(=O)c3ccc(F)cc3)CC2)nc2ccccc21,17,32,-1,80*,-1,-4
CCOC(=O)C1=C(N)N2C(=O)C(C)SC2=C(C(=O)OCC)C1c1ccccc1 (stereo not drawn),0,2,-12,-8,0,12
CC(C)CC(NC(=O)C1CCC(=O)N1)C(=O)NC(CC(C)C)C(=O)N1CCCC1C(N)=O (stereo not drawn),.,0,-6,-3,-2,1
CN(C)CCNC(=O)c1ccc(Sc2ccc(Br)cc2)c([N+](=O)[O-])c1,1,77*,4,67,-1,4
CC(C)(C)NCC(=Cc1ccccc1)C(=O)c1ccccc1,.,.,-2,.,.,.
CN(C)C(CNC(=O)c1ccc(C2SCCS2)cc1)c1ccccc1 (stereo not drawn),2,-6,-1,20,3,7
CC(=O)N1N=C(c2cccs2)CC1c1ccc(Br)cc1 (stereo not drawn),-3,19,-26,-4,-14,7
COc1cccc(/C=N/NC(=S)NC2CC3CC2C2C=CCC32)c1O (stereo not drawn),2,-19,-8,0,1,109*
O=C(Nc1ccccc1)C(Cl)C(=O)c1ccccc1 (stereo not drawn),2,-4,106*,0,-24,-2
COc1cc(/C=C/c2ccc3cccc(O)c3n2)cc(Br)c1OC,44,72*,-5,52,-4,100*
SMILES,Beta cell apopt,T cruzi inh,PfHsp90 yeast 2,CSC inhib,HIF activator,SKKanGAS inh
CCn1c(CNC(=O)C2CCCCC2)cc2cc(C)ccc21,6,-11,4,-11,-47,-1
Cc1cccc2nc(COc3ccc4ccccc4c3Br)cn12,-5,-6,-27,27,3,64*
Fc1ccc(-n2cc(-c3ccccc3)c3c(=S)nc[nH]c32)cc1,20,8,-33,2,0,65*
Cc1nc2ccccn2c1C(=O)N/N=C/c1ccc([N+](=O)[O-])o1,-34,71*,-4,12,0,.
N/C(=N\NC(=O)c1sccc1OCc1ccc(Cl)cc1Cl)c1ccccn1,78*,46,-29,-3,4,?
CC(C)(C)c1ccccc1OCC(=O)NCCC(=O)O,-6,-15,-15,1,-1,-8
CCCSc1nnc(CSc2nc3ccccc3s2)n1-c1ccccc1,44,53,-1,86*,0,-17
O=C(CCSc1ccc(Br)cc1)c1ccc(O)cc1,-17,24,97*,33,0,24
COc1ccc(CCNC(=O)c2cc(=O)c3cc(C)ccc3o2)cc1OC,8,-17,1,-4,-1,12
Cc1cccc(/C=N/NC(=O)Cn2nnnc2N)n1,0,2,2,-23,0,-5
COc1ccc(CCN(C)S(=O)(=O)c2cn(C)c(=O)n(C)c2=O)cc1OC,.,.,38,.,.,.
CC(C)(C)c1ccc(C(=O)NNC(=S)NC(=O)c2cccnc2)cc1,62,29,-73,25,3,100*
CC(C)(C)c1cc(Cl)c(O)c(NC(=S)NC(=O)c2cccnc2)c1,24,70*,-8,26,1,82*
Cc1ccc(NC(=O)CCc2nc3ccccc3c(=O)[nH]2)cc1S(=O)(=O)N1CCOCC1,-4,0,13,6,0,-16
CN1CCN(CCCNC(=O)CCC(=O)N2CCOc3ccccc32)CC1,5,-28,18,-9,0,-2
C#CC[N+](C)(C)CC#Cc1ccccc1,.,12,-12,10,0,-6
COc1cc(/C=N\NC(=O)c2ccc(Cn3cc(Br)c([N+](=O)[O-])n3)o2)cc(OC)c1O,6,52,0,13,-1,?
C/C(Cn1cnc([N+](=O)[O-])n1)=N\NC(=O)c1cccc(F)c1,-1,63*,.,4,3,-5
Cc1cc2c(ncn2Cc2ccccc2)c([N+](=O)[O-])c1C,2,-2,.,-7,-1,-7
O=C(NCc1ccco1)C12CC3CC(CC(C3)C1)C2,-7,-4,-6,5,0,-3
O=S(=O)(Nc1ccccc1N1CCOCC1)c1c(F)cc(F)cc1Br,-3,.,.,-2,.,.
